Measured values from ChEMBL document CHEMBL1139083, “Discovery of 2-iminobenzimidazoles as a new class of trypanothione reductase inhibitor by high-throughput screening” (Bioorg Med Chem Lett, 2007).

Assays:
[1] = tested on: Trypanosoma brucei rhodesiense; assay: Inhibition of Trypanosoma brucei rhodesiense trypanothione reductase at 25 uM
[2] = Inhibition of Trypanosoma brucei rhodesiense trypanothione reductase
How it was run: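 Automated photometric TR assay adapted to 384-well format. The rate of TNB formation was followed continuously at 412 nm for 15 min at room temperature.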

[3] = tested on: Trypanosoma brucei rhodesiense; assay: Trypanocidal activity against Trypanosoma brucei rhodesiense; type: functional, organism-based
HT-29 = assay: Cytotoxicity against human HT29 cells; type: functional, cell-based
[4] = target: T1, Glutathione reductase, mitochondrial (Homo sapiens, UniProt P00390); assay: Inhibition of human glutathione reductase
T1 sequence (P00390 whole entry): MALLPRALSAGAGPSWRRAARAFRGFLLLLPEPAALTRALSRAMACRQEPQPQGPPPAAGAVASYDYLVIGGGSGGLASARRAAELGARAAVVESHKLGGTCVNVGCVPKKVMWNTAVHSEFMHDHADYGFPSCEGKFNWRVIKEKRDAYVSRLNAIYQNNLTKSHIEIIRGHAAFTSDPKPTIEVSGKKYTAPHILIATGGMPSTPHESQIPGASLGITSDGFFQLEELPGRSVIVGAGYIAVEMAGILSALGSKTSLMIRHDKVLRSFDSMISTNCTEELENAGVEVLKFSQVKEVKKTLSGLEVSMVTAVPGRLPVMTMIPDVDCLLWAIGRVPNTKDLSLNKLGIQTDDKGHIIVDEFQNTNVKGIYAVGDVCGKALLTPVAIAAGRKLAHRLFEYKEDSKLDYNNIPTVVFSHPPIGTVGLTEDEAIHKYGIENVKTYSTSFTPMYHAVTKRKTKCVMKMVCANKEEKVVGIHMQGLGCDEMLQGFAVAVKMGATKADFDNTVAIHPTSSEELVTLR
How it was run: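 GR assay adapted from the TR screening protocol, using higher enzyme and G[S]₂ levels because of the higher K_m. The rate of TNB formation was recorded continuously at 412 nm over 15 min at room temperature.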

| Structure (SMILES) | IC50 [2] [µM] | also measured |
| --- | --- | --- |
| Cc1ccc(OCC(O)Cn2c(=N)n(CCN3CCOCC3)c3ccccc32)cc1 (stereo unspecified) | > 100 |  |
| C=CCn1c(=N)n(CC(O)c2ccc(OCC)cc2)c2ccccc21 (stereo unspecified) | > 100 | inhibition [1]: 6% |
| CN1CCCC(n2c(=N)n(CCOc3ccccc3)c3ccccc32)C1 (stereo unspecified) | > 100 |  |
| N=c1n(Cc2ccccc2)c2ccccc2n1CC(O)c1ccc(Cl)cc1 (stereo unspecified) | > 100 | inhibition [1]: 32% |
| CC(=O)/N=c1/n(CCOc2ccccc2)c2ccccc2n1CCN1CCCCC1 | > 100 |  |
| CCCCn1c(=N)n(CC(O)c2ccc(Br)cc2)c2ccccc21 (stereo unspecified) | > 100 | inhibition [1]: 42% |
| N=c1n(CCN2CCOCC2)c2ccccc2n1CC(O)COc1ccccc1 (stereo unspecified) | > 100 |  |
| Cc1ccc(C(O)Cn2c(=N)n(CCCN(C)C)c3ccccc32)cc1 (stereo unspecified) | 35 |  |
| c1ccc(OCCNc2ccccc2NCCN2CCCCC2)cc1 | > 100 |  |
| CCn1c(=N)n(CCOCCOCCn2c(=N)n(CC)c3ccccc32)c2ccccc21 | > 100 |  |
| C=CCn1c(=N)n(CCN(CC)CC)c2ccccc21 | > 100 | inhibition [1]: 31% |
| CCN(CC)CCn1c(=N)n(CC(=O)c2ccc(-c3ccccc3)cc2)c2ccccc21 | 25 |  |
| Cc1ccc(C(O)Cn2c(=N)n(CCN(C)C)c3ccccc32)cc1 (stereo unspecified) | 29 |  |
| CCN(CC)CCn1c(=N)n(CCN(CC)CC)c2ccccc21 | 59 |  |
| CC(C)(C)C(O)Cn1c(=N)n(CCN2CCCCC2)c2ccccc21 (stereo unspecified) | > 100 | inhibition [1]: 66% |

These reach a lower IC50 [2]. Values come first.

| IC50 [2] [µM] | Structure (SMILES) | also measured |
| --- | --- | --- |
| 24 | COc1ccc(C(O)Cn2c(=N)n(CCN3CCCCC3)c3ccccc32)cc1 (stereo unspecified) | inhibition [1]: 85% |
| 19 | CCN(CC)CCn1c(=N)n(CC(O)c2ccc(C)cc2)c2ccccc21 (stereo unspecified) |  |
| 16 | Cc1ccc(C(O)Cn2c(=N)n(CCN3CCCCC3)c3ccccc32)cc1 (stereo unspecified) |  |
| 10 | CN(C)CCn1c(=N)n(CC(O)c2ccc(Cl)c(Cl)c2)c2ccccc21 (stereo unspecified) | inhibition [1]: 92%; Ki [2]: 5.4 µM; IC50 [3]: 0.6 µM; IC50 (HT-29): 46 µM; IC50 [4]: > 100 µM |
| 10 | CCN(CC)CCn1c(=N)n(CC(=O)c2ccc(Cl)c(Cl)c2)c2ccccc21 |  |
| 9 | Cc1ccc(OCC(O)Cn2c(=N)n(CCN3CCCCC3)c3ccccc32)cc1 (stereo unspecified) |  |
| 9 | CCN(CC)CCn1c(=N)n(CC(O)c2ccc(Cl)c(Cl)c2)c2ccccc21 (stereo unspecified) |  |
| 8 | CCN(CC)CCn1c(=N)n(CCOc2ccccc2)c2ccccc21 |  |
| 8 | N=c1n(CCCCCOc2ccccc2)c2ccccc2n1CCN1CCCCC1 |  |
| 7 | N=c1n(CCCOc2ccccc2)c2ccccc2n1CCN1CCCCC1 |  |
| 7 | CCN(CC)CCn1c(=N)n(CC(=O)c2ccc(C)cc2)c2ccccc21 | inhibition [1]: 91% |
| 5 | N=c1n(CCN2CCCCC2)c2ccccc2n1CC(O)COc1ccccc1 (stereo unspecified) |  |
| 5 | N=c1n(CCN2CCCCC2)c2ccccc2n1CC(O)COc1ccc(Cl)cc1Cl (stereo unspecified) |  |
| 4 | N=c1n(CCOCCOCCn2c(=N)n(Cc3ccccc3)c3ccccc32)c2ccccc2n1Cc1ccccc1 | Ki [2]: 1.9 µM; IC50 [3]: 1.3 µM; IC50 (HT-29): 144 µM; IC50 [4]: > 100 µM |
| 4 | N=c1n(CCN2CCCCC2)c2ccccc2n1CC(O)c1ccc(Cl)c(Cl)c1 (stereo unspecified) | Ki [2]: 3.6 µM; IC50 [3]: 0.2 µM; IC50 (HT-29): 9 µM; IC50 [4]: > 100 µM |
| 4 | N=c1n(CCOc2ccccc2)c2ccccc2n1CCN1CCCCC1 |  |
